Assay outcomes as filed in PubChem BioAssay.
SENP7 inh – blocks the human protease SENP7; Q9BQF6; recombinant SENP7, Z-RLRGG-aminoluciferin luminescence, 40 min; inhibition, % at 5 µM; 330,000 compounds, 1.5% hits;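 active = inhibition above about 50% at the single test dose, limit read from the data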
SENP1 inh – blocks the human SENP1 SUMO protease catalytic domain | Q9P0U3 | recombinant SENP1 catalytic domain, CyPet-SUMO1-YPet FRET cleavage | inhibition, % at 10 µM | 360,000 compounds, 0.21% hits;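 active = inhibition at least 30% at 10 µM, raw YFP signal under a set limit, fluorescence ratio 0.5 to 1.5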
Target sequence (Q9P0U3 419-644 limits assumed): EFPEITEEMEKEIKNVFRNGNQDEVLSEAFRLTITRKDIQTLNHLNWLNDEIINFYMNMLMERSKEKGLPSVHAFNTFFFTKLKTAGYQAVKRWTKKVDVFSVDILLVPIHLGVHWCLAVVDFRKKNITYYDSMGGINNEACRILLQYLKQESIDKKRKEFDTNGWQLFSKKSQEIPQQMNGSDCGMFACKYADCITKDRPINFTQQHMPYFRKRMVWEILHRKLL
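System: Recombinant human SENP1 catalytic domain, His6-tagged | Incubation: Enzyme reaction for 50 min at room temperature, dark | Medium: Tris pH 8 with BME, BSA, NP40 and catalase | Also added: 25 nM SUMO1 FRET substrate | Compound: 10 µM single point, 0.5% DMSO | Measured by: FRET fluorescence in CFP and YFP emission channels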
SENP8 block-1 – blocks the human protease SENP8 | Q96LD8 | purified SENP8, Z-RLRGG-aminoluciferin cleavage, luminescence | inhibition, % at 10 µM | 330,000 compounds, 1.2% hits | AID 2540; in the data active = inhibition above about 50%
Target sequence (Q96LD8 whole entry, looked up): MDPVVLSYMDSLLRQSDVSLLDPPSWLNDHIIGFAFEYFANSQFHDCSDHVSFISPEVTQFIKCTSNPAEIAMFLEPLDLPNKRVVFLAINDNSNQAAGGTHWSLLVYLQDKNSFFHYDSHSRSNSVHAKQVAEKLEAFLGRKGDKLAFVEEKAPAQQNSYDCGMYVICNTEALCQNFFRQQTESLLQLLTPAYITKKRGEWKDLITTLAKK
SENP6 block – SENP6 protease inhibition; AID 2599; inhibition, % at 10 µM; Recombinant SENP6 catalytic domain, aminoluciferin luminescence; 330,000 compounds, 1.8% hits; Q9GZR1;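 active = inhibition above about 50% at the single tested dose, limit read from the data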
HSP90 inh – inhibitors of HSP90 luciferase refolding in rabbit reticulocyte lysate. luciferase refolding luminescence, 3 h. inhibition, % at 5.6 µM. 290,000 compounds, 0.91% hits. AID 1789;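 active = inhibition above the screen-wide mean plus 3 SD, computed separately per campaign, cut at about 16% in these data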;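 also: inhibitors lower the luminescence because luciferase stays unfolded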
SENP8 block-2 – SENP8 (human) protease inhibition. Q96LD8. recombinant SENP8, Nedd8 substrate fluorescence. inhibition, % at 20 µM. 360,000 compounds, 0.64% hits. AID 602440; in the data active = inhibition mostly above about 40%, no sharp cut-off; inactive = mostly below about 27%
SENP8 conf – confirmation of human SENP8 protease inhibitors. purified SENP8, Nedd8-AMC/pro-Nedd8 cleavage fluorescence, 30 min. shares compounds with SENP8 block-2. 1,400 compounds, 15% hits. inhibition, % at 25 µM; in the data active = inhibition mostly above about 39%, no sharp cut-off; inactive = mostly below about 34%
Of the large screens only hits and unclear results are named; the others gave an inactive call (follow-up assays come after a bar, where shown). The list is not random: actives were taken first. Their share in the collection is about 2.9%.

C/C(CCC(C)C)=N\Nc1ccc(S(N)(=O)=O)cc1[N+](=O)[O-]	none
Cc1ccc(NC(=O)CN2CCc3cc4c(cc3C2)OCCCO4)cc1	SENP8 block-2 42.7 | SENP8 conf inactive
Cc1nnc(SCC(=O)Nc2cccc(S(=O)(=O)NC3=NCCCCC3)c2)n1Cc1ccccc1	none
CCCOc1ccc(C2CC(=O)Nc3cc(OC)c(OC)cc32)cc1 (stereo not drawn)	none
COc1ccc(C(=O)O/N=C2\C(=O)N(C)c3ccccc32)cc1	none (no result: HSP90 inh)
COCCNC(=O)/C(C#N)=C/c1cccs1	none
O=[N+]([O-])c1ccc(N/N=C/c2sc(N3CCOCC3)nc2-c2ccccc2)c(S(=O)(=O)Nc2ccc(Cl)cc2)c1	SENP8 block-2 53 (no result: SENP7 inh, SENP8 block-1, SENP6 block) | SENP8 conf inactive
COc1ccccc1C(=O)N1CCN(S(=O)(=O)c2ccccc2)CC1	SENP8 block-2 45.5 | SENP8 conf inactive
Cc1nnc(Sc2cc(NCCCO)c([N+](=O)[O-])c3nonc23)s1	SENP8 block-2 75 (no result: SENP7 inh, SENP8 block-1, SENP6 block) | SENP8 conf inactive
CS(=O)(=O)N1CCN(c2ccc([N+](=O)[O-])c(NCc3ccccc3)c2)CC1	SENP8 block-2 44.7 | SENP8 conf inactive
Cc1cc(C)c(C)c(S(=O)(=O)NCc2ccc(C(=O)N3CCCCC3)cc2)c1C	SENP8 block-2 42.0 | SENP8 conf inactive
Cc1[nH]n(-c2ccccc2)c(=O)c1C(c1ccccc1C(=O)O)c1c(C)[nH]n(-c2ccccc2)c1=O	none
Cc1cn(C2CCCCO2)c(=O)[nH]c1=O (stereo not drawn)	none (no result: SENP7 inh, SENP8 block-1, SENP6 block, HSP90 inh)
COc1ccc(C(=O)/C=C/c2ccc(C)cc2)c(OC(=O)c2ccc([N+](=O)[O-])cc2)c1	SENP8 block-2 42.6 | SENP8 conf inactive
O=[N+]([O-])c1cccc(N=Nc2ccc(O)cc2O)c1	none (no result: SENP7 inh, SENP8 block-1, SENP6 block, HSP90 inh)
O=C1CNCc2[nH]c3ccccc3c2N1c1ccccc1	none
CC(=O)/C=C1\OCc2cc(OCc3ccccc3)ccc21	none (no result: SENP7 inh, SENP8 block-1, SENP6 block, HSP90 inh)
CC(C)Cc1cc(C(=O)Nc2cc(Cl)ccc2Cl)no1	none
COc1ccc(OC)c(S(=O)(=O)N2CCC(C(=O)N3CCc4ccccc4C3)CC2)c1	SENP8 block-2 44 | SENP8 conf inactive
CCc1cc(=O)[nH]c(SCC(=O)Nc2ccc3c(c2)OCCO3)n1	none (no result: HSP90 inh)
Cc1nc2c(O)c3c(c(O)c2nc1C)C1C=CC3CC1	SENP8 block-2 41.5 (no result: SENP7 inh, SENP8 block-1, SENP6 block, HSP90 inh) | SENP8 conf inactive
Cc1oc2cc([N+](=O)[O-])c(O)c([N+](=O)[O-])c2c1C(=O)c1ccc(Cl)cc1	SENP8 block-2 42 | SENP8 conf inactive
Cn1ccc2ccc(C3=CC(=O)C[C@H](c4ccc(F)cc4)C3)cc21	none (no result: HSP90 inh)
Cc1ccc(N/C=C/c2onc(C)c2[N+](=O)[O-])cc1	SENP7 inh 78, SENP6 block 60, SENP8 block-2 54 | SENP8 conf inactive
Nc1nc(NCCOCCO)nc(NC2CCCCC2)c1[N+](=O)[O-]	SENP8 block-2 47 | SENP8 conf inactive
O=S(=O)(c1ccccc1C(F)(F)F)N1CCOCC1	none
CCC(=O)NC(Nc1sc2c(c1C(=O)OC)CCCC2)(C(F)(F)F)C(F)(F)F	SENP8 block-2 43 | SENP8 conf inactive
Cn1c(N)c(C(=O)COC(=O)c2ccc([N+](=O)[O-])o2)c(=O)n(C)c1=O	none
CCCc1cc(=O)[nH]c(SCC(=O)Nc2ncc(S(=O)(=O)c3ccc([N+](=O)[O-])cc3)s2)n1	SENP8 block-2 47 | SENP8 conf inactive
CC(C)(C)NS(=O)(=O)c1ccc(Oc2ncc(C(F)(F)F)cc2Cl)cc1	SENP8 block-2 40 | SENP8 conf inactive
COc1ccc(N(CCC#N)C(=O)/C(C#N)=C\c2cccs2)cc1	SENP8 block-2 33.5 | SENP8 conf inactive
Cc1nc(NC(=O)COc2ccccc2)sc1C(=O)Nc1cccc(Cl)c1	none
Cc1cc(NC(=O)COC(=O)c2ccccc2Cl)no1	none (no result: HSP90 inh)
CCOC(=O)/C(=N/Nc1ccccc1)N1CCCc2ccccc21	SENP8 block-2 43 | SENP8 conf inactive
O=[N+]([O-])c1ccc(N/N=C/c2sc(N3CCOCC3)nc2-c2ccccc2)c(S(=O)(=O)Nc2ccccc2Cl)c1	SENP8 block-2 46 (no result: SENP7 inh, SENP8 block-1, SENP6 block) | SENP8 conf inactive
CCN(CC)S(=O)(=O)c1ccc(NC(=O)C(C)N(c2ccc(OC)cc2)S(C)(=O)=O)cc1 (stereo not drawn)	none
